Screening results (PubChem)
Shown are actives, neighbours in structure and some others; about 3.5% of the full set was active somewhere.
MrgX1 antag – antagonists of human MrgX1 receptor, primary screen, HEK293 cells, Fluo-4 calcium flux. Mas-related G-protein coupled receptor member X1 (Homo sapiens), Q96LB2. BAM8-22 antagonism; active compounds read low. B-score at 10 µM. 310,000 tested, 1.3% active. AID 588676, 2011;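 active = calcium-response B-score plate-corrected more than 3 library SD below zero, starting fluorescence within 5 deviations, no agonist response on first addition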;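 also: peak minus trough fluorescence over baseline after final BAM8-22 challenge near maximal dose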
Target sequence (Q96LB2 whole entry, looked up): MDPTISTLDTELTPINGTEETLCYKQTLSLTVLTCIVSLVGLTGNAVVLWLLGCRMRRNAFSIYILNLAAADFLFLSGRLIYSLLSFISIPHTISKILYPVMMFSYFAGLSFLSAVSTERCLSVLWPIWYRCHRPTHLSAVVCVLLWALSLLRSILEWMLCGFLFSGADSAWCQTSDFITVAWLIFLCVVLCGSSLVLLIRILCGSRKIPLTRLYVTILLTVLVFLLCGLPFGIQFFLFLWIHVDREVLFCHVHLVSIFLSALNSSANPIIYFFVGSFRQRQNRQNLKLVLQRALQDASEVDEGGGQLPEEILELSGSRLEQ
MrgX1 PAM – positive allosteric modulators of MrgX1, primary screen, HEK293 cells, Fluo-4 calcium flux; AID 588675, 2011; FDSS; active compounds read high; 310,000 tested, 0.63% active; Mas-related G-protein coupled receptor member X1 (Homo sapiens), Q96LB2; B-score at 10 µM;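 active = plate-corrected calcium response at least 3 library SD above typical, normal starting fluorescence, not activating the receptor alone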;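 also: compound read alongside a low EC10 to EC30 dose of BAM8-22 agonist; peak minus trough fluorescence over baseline measured at the second addition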
MrgX1 ag – agonists of human MrgX1 receptor, primary screen, HEK293 cells, Fluo-4 calcium flux | Fluo-4 calcium fluorescence, agonist mode; active compounds read high | Mas-related G-protein coupled receptor member X1 (Homo sapiens), Q96LB2 | AID 588627, 2011 | 310,000 tested, 0.44% active | B-score at 10 µM;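 active = calcium response B-score plate-corrected fluorescence ratio at least 3 library SD, with starting fluorescence B-score inside 5 SD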
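Test system: HEK293 cells stably expressing human MrgX1 receptor; amount: 15,000 cells per well; doses: compound delivered in addition one of three; times: overnight plating before 1 h dye loading; detection: Fluo-4 NW calcium-flux fluorescence, kinetic read; read-out basis: B-scored fluorescence response ratio; controls: positive and negative controls per plate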
RGS4 pot – RGS4 potentiators or activators, primary screen, cell-based, HEK293 M3R inducible RGS4, calcium flux; carbachol calcium flux Fluo4; active compounds read low; B-score at 10 µM; 310,000 tested, 0.92% active; AID 463111, 2010;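 active = B-score of the integrated calcium signal more than 4 SD below the library mean, with starting fluorescence not abnormally high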;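 also: negative B-score means reduced calcium response which marks RGS4 activation or potentiation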
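Also added: carbachol at ECmax as muscarinic agonist stimulus; Assay system: HEK293 cells with stable M3R and inducible RGS4; Timing: overnight RGS4 induction, 30 min dye load 37 °C, 20 min compound RT; Measured by: Fluo4-AM (2 µM) calcium-flux fluorescence, kinetic read.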
RGS4 inh – RGS4 inhibitors, primary screen, cell-based, HEK293 M3R inducible RGS4, calcium flux; Fluo-4 calcium flux; active compounds read high; triggered by carbachol at its EC20; B-score at 10 µM; 310,000 tested, 0.45% active; AID 463165, 2010;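 active = B-score, a plate-corrected calcium signal, over three deviations above library mean, with baseline fluorescence within five deviations of library mean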;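 also: RGS4 expression induced by doxycycline in cells with stable M3 receptor; B-score is computed from the integrated fluorescence ratio over baseline after carbachol; higher B-score means a larger calcium signal and so more RGS4 inhibition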
Target sequence (P49798 whole entry, looked up): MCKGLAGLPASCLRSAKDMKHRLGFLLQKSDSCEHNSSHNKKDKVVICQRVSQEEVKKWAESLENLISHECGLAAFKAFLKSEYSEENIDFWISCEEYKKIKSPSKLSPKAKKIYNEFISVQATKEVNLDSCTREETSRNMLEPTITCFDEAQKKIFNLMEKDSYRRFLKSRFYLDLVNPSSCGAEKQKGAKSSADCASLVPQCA
RGS4 activ val – reduced carbachol calcium response, RGS4-induced M3R cells, confirmation, RGS4 activator project, cell-based, HEK293 M3R/RGS4 inducible, calcium flux, duplicate; carbachol calcium flux Fluo4; inhibition, % at 10 µM; shares compounds with RGS4 pot; 1,100 tested, 89% active;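 active = inhibition above 3 SD of the buffer control wells, cut at about 41% in these data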;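 also: signal is the integrated peak-minus-minimum Fluo4 fluorescence over baseline ratio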
M3R Ca counter – RGS4 activator counter-screen hit in non-induced cells | inhibition, % at 10 µM | HEK293 M3R non-induced RGS4, Fluo4 calcium flux; after carbachol challenge at its EC90 | shares compounds with RGS4 pot | 1,100 tested, 82% active;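 active = inhibition exceeding 3 SD of buffer-only control wells, cut at about 26% in these data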;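 also: percent drop in integrated peak-minus-baseline over baseline Fluo4 ratio after carbachol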
* = called active by the depositor; i = inactive; · = no result given; ! = not active in a repeat.

SMILES | MrgX1 antag | MrgX1 PAM | MrgX1 ag | RGS4 pot | RGS4 inh | RGS4 activ val | M3R Ca counter
CCOc1ccccc1Nc1ncccc1C(=O)O | i | i | i | i | i | · | ·
Cc1ccc(-n2nc(C)cc2Nc2ncc(Cl)cc2Cl)cc1 | i | i | i | -8.7* | i | 92* | 74*
NC(=O)C[N+]1(CC#CC(O)(c2ccccc2)c2ccccc2)CCCC1 | i | i | i | -12* | i | 52* | 0
FC(F)(F)c1cccc(NCc2n[nH]c(=S)n2C2CCCCC2)c1 | i | i | i | -8.4* | i | 85* | 52*
C(=N\c1nc2ccccc2n1Cc1ccccc1)/c1cccs1 | i | i | i | -9.8* | i | 76* | 41*
COC(=O)CCC(=O)Nc1ccc(S(=O)(=O)Nc2nc(C)cc(C)n2)cc1 | i | i | i | i | i | · | ·
CN(C)CCOC(C1CCCCC1)C1CCCCC1 | i | i | i | -9.1* | i | 90* | 68*
Cc1ccc(N(CC(=O)NCc2ccc3c(c2)OCO3)S(=O)(=O)c2c(C)noc2C)cc1 | i | i | i | i | i | · | ·
COc1cc(/C=C(\C#N)C(=O)Nc2cccc(C(=O)O)c2)ccc1OCc1ccc(F)cc1 | i | i | i | i | i | · | ·
COCCn1c(-c2ccc(Br)cc2)nc2oc3cc(OC)ccc3c(=O)c2c1=O | i | i | i | -8.3* | i | 0 | 0
CC(NS(=O)(=O)OCC(Cl)(Cl)Cl)c1ccc(C(C)(C)C)cc1 (configuration not stated) | i | i | i | -8* | i | 91* | 94*
CCOc1ccccc1NC(=O)CN(c1ccc(C)cc1)S(=O)(=O)c1c(C)n[nH]c1C | i | i | i | i | i | · | ·
ONC(=Nc1ccccc1)c1ccc(Cl)cc1 | i | i | i | i | i | · | ·
CCOC(=O)c1sc(NC(=O)CSc2nnc(-c3ccco3)n2CC)c(C(=O)OCC)c1C | i | i | i | -18* | i | 92* | 91*
Cc1cc(C)c(OCC(=O)Nc2cccc(NC(=O)c3ccco3)c2)c(Br)c1 | i | i | i | -7.8* | i | 90* | 52*
Cn1c(SCc2c(Cl)cccc2Cl)nnc1-c1cccs1 | i | i | i | -12* | i | 74* | 84*
CSc1ccc(CN2CCN(C3CCCC3)C(CCO)C2)cc1 (configuration not stated) | i | i | i | -8.9* | i | 88* | 60*
O=C(Nc1cccnc1)c1cc(-c2ccc(Br)cc2)nc2ccccc12 | i | i | i | -13* | i | 92* | 76*
CCc1nc(SCC(=O)N2CCCc3ccccc32)c2oc3ccccc3c2n1 | i | i | i | -9.4* | i | 90* | 71*
CC(C)C[C@H](NC(=O)N1CCn2c1nc1ccccc12)C(=O)N[C@H](Cc1ccccc1)C(=O)O | i | i | i | i | i | · | ·
Cc1nc2nc(SCC(=O)NCCCN3CCCC3)nn2c(C)c1Cc1ccccc1Cl | i | i | i | -8.2* | i | 78* | 42*
CC(C)OCCCN(C)C1CCN(S(=O)(=O)c2ccc(-c3cc(C(F)(F)F)no3)s2)CC1 | i | i | i | -7.7* | i | 49* | 84*
Cc1cc2nc(CO)[nH]c2cc1C | i | i | i | i | i | · | ·
CCN1CCN(c2nc(-c3ccccc3)c3ccccc3n2)CC1 | i | i | i | -8.6* | i | 82* | 40*
CCN(CC)CCC(O)(c1ccccc1)C1CCCCC1 (configuration not stated) | i | i | i | -9.3* | i | 92* | 92*
SMILES | MrgX1 antag | MrgX1 PAM | MrgX1 ag | RGS4 pot | RGS4 inh | RGS4 activ val | M3R Ca counter
O=C(CC(c1ccccc1)c1ccccc1)Nc1ccc(C(=O)O)cc1 | i | i | i | i | i | · | ·
Cc1cccc(-c2nc3sc(C)cc3c(=O)o2)c1 | i | i | i | i | i | · | ·
Cc1ccc(S(=O)(=O)NNC(=O)c2sc(=S)n(C)c2C)cc1 | i | i | i | i | i | · | ·
COc1ccc(NC(=O)CCCn2cnc3ccccc3c2=O)cc1 | i | i | i | i | i | · | ·
CCc1nnc(NC(=O)c2sc3nc4cc(C)ccc4cc3c2N)s1 | i | i | i | -8.8* | i | 72* | 32*
Cc1cnc(NC(=O)C2=C(O)c3ccccc3S(=O)(=O)N2C)s1 | i | i | i | -9.5*! | i | 0 | 0
CCN1CCN(c2ccc(NC(=O)c3ccc(Cl)c(N4CCCC4=O)c3)cc2)CC1 | i | i | i | i | i | · | ·
O=C(O)c1ccc(N/N=C/c2cn(Cc3ccc(F)cc3)c3ccccc23)cc1 | i | i | i | i | i | · | ·
Cc1ccc(C(=O)NC2CCCCC2)cc1S(=O)(=O)N1CCCC1 | i | i | i | i | i | · | ·
Cc1cc(NCc2ccccn2)n2ncc(-c3ccccc3)c2n1 | i | i | i | -7.8* | i | 90* | 43*
COC(=O)c1ccc(CN2CCCC(CCC(=O)NCc3ccc(C)o3)C2)cc1 (configuration not stated) | i | i | i | -9* | i | 88* | 71*
COc1ccc(/C=C2\COc3ccccc3C2=O)cc1OC | i | i | i | i | i | · | ·
S=C1N(c2ccccc2)C(c2ccc(Br)cc2)N2CCCN12 (configuration not stated) | i | i | i | -11* | i | 94* | 90*
COc1ccc(/C=N/Nc2cc(C)nc3ccc(Br)cc23)cc1 | i | i | i | i | i | · | ·
O=C(NC(=S)Nc1ccccc1N1CCCC1)c1cccs1 | i | i | i | i | i | · | ·
CC(C)CC(c1nnnn1Cc1cccs1)N1CCN(c2nc3ccccc3s2)CC1 (configuration not stated) | i | i | i | -12* | i | 92* | 71*
